Results on 25 compounds are retold here after ChEMBL document CHEMBL1212860, “Further optimization of novel pyrrole 3-carboxamides for targeting serotonin 5-HT(2A), 5-HT(2C), and the serotonin transporter as a potential antidepressant” (Bioorg Med Chem, 2010).

Assay [1] concerns the target Sodium-dependent serotonin transporter (Homo sapiens, UniProt P31645). Kind of assay: Displacement of [3H]imipramine from human SERT expressed in HEK293 cells. Type of assay: cell-based. The method, boiled down: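 Membranes from 293 cells expressing SERT were incubated with 2 nM [3H]imipramine in 50 mM Tris-HCl pH 7.4 with 120 mM NaCl and 5 mM KCl for 30 min at 27 °C. Filtered through glass fibre presoaked in 0.5% PEI, then washed with ice-cold 50 mM Tris-HCl pH 7.4 containing 0.9% NaCl.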

Another assay deals with Mus musculus. Kind of assay: Locomotor activity in mouse assessed as distance traveled by animal in horizontal locomotion at 25 mg/kg, po after 60 mins measured for 30 mins by spontaneous locomotor activity. Type of assay: functional. The method, boiled down: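 Mice were dosed orally at 25 mg/kg and acclimated to the chamber for 10 min. Horizontal distance travelled (cm) was then recorded over 30 min by automated video tracking. Testing ran between 09:00 and 17:00 h. Mean ± SEM of 6–7 mice.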

Assay [2] deals with T1, 5-hydroxytryptamine receptor 2C (Homo sapiens, UniProt P28335).
T1 sequence (P28335 whole entry): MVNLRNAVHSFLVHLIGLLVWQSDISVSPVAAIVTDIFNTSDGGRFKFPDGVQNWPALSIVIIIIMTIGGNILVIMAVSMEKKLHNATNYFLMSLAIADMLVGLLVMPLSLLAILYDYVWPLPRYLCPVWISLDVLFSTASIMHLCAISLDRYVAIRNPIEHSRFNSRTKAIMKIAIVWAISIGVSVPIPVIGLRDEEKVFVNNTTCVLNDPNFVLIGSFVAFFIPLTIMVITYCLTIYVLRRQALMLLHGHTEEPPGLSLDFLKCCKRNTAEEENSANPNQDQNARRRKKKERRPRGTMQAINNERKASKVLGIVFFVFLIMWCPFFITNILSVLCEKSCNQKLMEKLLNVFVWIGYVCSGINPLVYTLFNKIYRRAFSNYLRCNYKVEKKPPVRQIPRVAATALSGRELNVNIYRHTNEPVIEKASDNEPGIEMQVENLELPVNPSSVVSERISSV
Kind of assay: Displacement of [3H]mesulergine from human recombinant 5HT2C expressed in CHOK1 cells. Type of assay: cell-based, CHO-K1. Put shortly:
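Frozen CHO-K1 membranes with human recombinant 5-HT2C were incubated with 1.3 nM [3H]mesulergine in 50 mM Tris-HCl pH 7.4 with 0.1% ascorbic acid and 4 mM CaCl2 for 60 min at 27 °C. Nonspecific binding was set with 100 mianserin. Stopped by rapid filtration on glass fibre presoaked in 0.5% PEI.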

Assay [3] addresses Voltage-gated inwardly rectifying potassium channel KCNH2 (Homo sapiens, UniProt Q12809). Kind of assay: Inhibition of human recombinant ERG channel expressed in HEK293 cells.
Assay [4] has as its target 5-hydroxytryptamine receptor 2A (Homo sapiens, UniProt P28223). Kind of assay: Displacement of [3H]ketanserin from human recombinant 5HT2A expressed in CHOK1 cells. In kind it is cell-based, CHO-K1. The method, boiled down: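 Human recombinant 5-HT2A membranes from CHO-K1 cells were incubated with 1 nM [3H]ketanserin, with mianserin defining nonspecific binding. Incubation was 60 min at 27 °C in 50 mM Tris-HCl pH 7.4 with 4 mM CaCl2 and 0.1% ascorbic acid. Filtered on glass fibre presoaked in 0.5% PEI, washed, and counted. IC50 by nonlinear regression from 7–8 concentrations in duplicate.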

Sodium-dependent serotonin transporter, sequence (P31645 whole entry): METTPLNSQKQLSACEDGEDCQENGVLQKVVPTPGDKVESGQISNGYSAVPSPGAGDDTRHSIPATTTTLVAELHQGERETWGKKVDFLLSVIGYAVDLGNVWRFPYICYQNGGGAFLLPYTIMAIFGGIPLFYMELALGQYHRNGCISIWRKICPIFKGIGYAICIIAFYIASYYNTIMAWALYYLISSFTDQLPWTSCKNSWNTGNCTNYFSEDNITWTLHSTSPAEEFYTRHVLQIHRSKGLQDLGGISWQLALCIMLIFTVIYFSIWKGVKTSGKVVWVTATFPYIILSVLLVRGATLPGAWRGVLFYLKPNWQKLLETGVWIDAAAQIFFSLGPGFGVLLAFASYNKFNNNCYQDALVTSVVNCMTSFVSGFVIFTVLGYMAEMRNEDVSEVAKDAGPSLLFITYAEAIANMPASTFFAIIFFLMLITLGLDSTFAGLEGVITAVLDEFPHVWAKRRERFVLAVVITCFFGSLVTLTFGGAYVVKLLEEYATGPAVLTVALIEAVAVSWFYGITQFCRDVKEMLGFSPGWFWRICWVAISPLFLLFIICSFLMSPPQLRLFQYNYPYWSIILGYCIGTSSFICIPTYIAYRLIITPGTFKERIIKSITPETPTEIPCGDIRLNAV
Voltage-gated inwardly rectifying potassium channel KCNH2, sequence (Q12809 whole entry): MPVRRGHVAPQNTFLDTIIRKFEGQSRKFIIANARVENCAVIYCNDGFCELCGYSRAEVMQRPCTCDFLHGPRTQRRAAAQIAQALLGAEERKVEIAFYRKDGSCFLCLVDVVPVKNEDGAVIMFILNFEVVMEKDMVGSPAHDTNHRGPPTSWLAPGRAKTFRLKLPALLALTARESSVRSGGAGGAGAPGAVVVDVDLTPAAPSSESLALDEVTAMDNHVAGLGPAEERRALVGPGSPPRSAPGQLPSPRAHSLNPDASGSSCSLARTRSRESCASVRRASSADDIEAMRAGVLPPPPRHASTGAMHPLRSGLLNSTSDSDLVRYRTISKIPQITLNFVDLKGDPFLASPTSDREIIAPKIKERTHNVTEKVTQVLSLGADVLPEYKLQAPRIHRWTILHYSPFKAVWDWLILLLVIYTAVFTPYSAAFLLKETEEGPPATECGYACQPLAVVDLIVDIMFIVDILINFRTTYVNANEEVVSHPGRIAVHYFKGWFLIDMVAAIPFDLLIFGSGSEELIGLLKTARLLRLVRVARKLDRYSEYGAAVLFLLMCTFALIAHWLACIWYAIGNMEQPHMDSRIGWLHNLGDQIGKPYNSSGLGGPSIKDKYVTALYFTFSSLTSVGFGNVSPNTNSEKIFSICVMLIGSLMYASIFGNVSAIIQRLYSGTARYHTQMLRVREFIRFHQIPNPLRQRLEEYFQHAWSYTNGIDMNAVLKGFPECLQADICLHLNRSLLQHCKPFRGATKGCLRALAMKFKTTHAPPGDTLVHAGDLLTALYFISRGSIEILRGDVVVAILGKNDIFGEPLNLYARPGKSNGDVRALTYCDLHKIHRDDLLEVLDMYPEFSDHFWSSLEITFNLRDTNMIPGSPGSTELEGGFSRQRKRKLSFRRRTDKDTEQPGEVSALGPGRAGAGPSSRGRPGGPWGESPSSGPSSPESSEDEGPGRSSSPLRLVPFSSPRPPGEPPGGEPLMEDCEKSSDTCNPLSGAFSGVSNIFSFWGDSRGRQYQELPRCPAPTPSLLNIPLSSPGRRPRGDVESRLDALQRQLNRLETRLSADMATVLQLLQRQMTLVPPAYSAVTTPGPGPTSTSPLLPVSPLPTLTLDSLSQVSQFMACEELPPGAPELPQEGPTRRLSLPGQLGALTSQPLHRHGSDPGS
5-hydroxytryptamine receptor 2A, sequence (P28223 whole entry): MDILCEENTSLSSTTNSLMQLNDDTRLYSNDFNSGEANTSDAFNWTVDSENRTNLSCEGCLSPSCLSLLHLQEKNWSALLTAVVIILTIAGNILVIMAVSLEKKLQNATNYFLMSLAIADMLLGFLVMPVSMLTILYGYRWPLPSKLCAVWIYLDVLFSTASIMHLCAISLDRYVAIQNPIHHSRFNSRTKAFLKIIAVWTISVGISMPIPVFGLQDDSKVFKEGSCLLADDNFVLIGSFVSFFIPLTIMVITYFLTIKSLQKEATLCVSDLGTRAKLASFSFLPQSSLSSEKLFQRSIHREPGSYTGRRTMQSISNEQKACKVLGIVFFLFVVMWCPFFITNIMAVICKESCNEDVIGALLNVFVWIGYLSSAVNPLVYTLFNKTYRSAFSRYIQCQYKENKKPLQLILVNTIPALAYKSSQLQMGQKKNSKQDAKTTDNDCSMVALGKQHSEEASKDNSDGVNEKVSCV

Consider `Cc1c(Cl)cccc1N1CCN(CCNC(=O)c2cc(-c3ccccc3)n(C)c2C)CC1`, for which the IC50 came out at 64 nM in assay [1] and 233 nM in assay [2]. Also, in the assay on Mus musculus, the Activity came out at 7100 cm.
Regarding `Cc1c(C(=O)N(C)CCCN2CCN(c3cccc(Cl)c3Cl)CC2)cc(-c2ccccc2)n1C`, the IC50 stood at 500 nM in assay [3] and 35 nM in assay [2].
On to `Cc1[nH]c(-c2ccccn2)cc1C(=O)NCCCN1CCN(c2cccc(Cl)c2Cl)CC1`, for which, in assay [2], the IC50 amounted to 221 nM.
Regarding `Cc1c(C(=O)NCCCN2CCN(c3ccccc3Br)CC2)cc(-c2ccccc2)n1C`, the figures for the IC50 in assay [1], in assay [4] and in assay [2] were 225 nM, 221 nM and 633 nM, respectively.
For `Cc1c(C(=O)NCCN2CCN(c3cccc(Cl)c3Cl)CC2)c(C)n(C)c1-c1ccccc1`, in that order: 78 nM, 33 nM and 16 nM.
As to `CCCn1c(-c2ccccc2)cc(C(=O)NCCCN2CCN(c3cccc(Br)c3)CC2)c1C`, the IC50 in assay [1] turned out to be 225 nM; in assay [4], 221 nM; in assay [2], 633 nM.
`CCCn1c(-c2ccccc2)cc(C(=O)NCCCN2CCN(c3cccc(Cl)c3Cl)CC2)c1C`: the IC50 in assay [3] was determined as 540 nM.
`Cc1cccc(N2CCN(CCCNC(=O)c3cc(C(C)(C)C)n(C)c3C)CC2)c1C`: the results for the IC50 in assay [1], in assay [4] and in assay [2] were 252 nM, 386 nM and 1140 nM, respectively.
With `Cc1c(C(=O)NCCCN2CCN(c3cccc(Cl)c3Cl)CC2)cc(-c2cccnc2)n1C`, the IC50 is 6800 nM in assay [3], 7 nM in assay [1], 209 nM in assay [4] and 92 nM in assay [2].
For `Cc1c(Cl)cccc1N1CCN(CCNC(=O)c2cc(C(C)(C)C)n(C)c2C)CC1`, the IC50 in assay [1] amounted to 315 nM; in assay [4], 54 nM; in assay [2], 210 nM. Also, in the assay on Mus musculus, the Activity worked out at 6217 cm.
Consider `CCCn1c(-c2ccccc2)cc(C(=O)NCCCN2CCN(c3ccc(Cl)c(Cl)c3)CC2)c1C`, for which the IC50 came to 284 nM in assay [1], 54 nM in assay [4] and 324 nM in assay [2].
As to `CCCn1c(-c2ccccc2)cc(C(=O)NCCCN2CCN(c3cccc4cccnc34)CC2)c1C`, the figures for the IC50 in assay [1], in assay [4] and in assay [2] were 82 nM, 210 nM and 420 nM, respectively.
As for `CCCn1c(-c2ccccc2)cc(C(=O)N(C)CCCN2CCN(c3cccc(Cl)c3Cl)CC2)c1C`, in assay [2], the IC50 stood at 21 nM.
For `Cc1c(C(=O)NCCN2CCN(c3cccc(Cl)c3Cl)CC2)cc(C(C)(C)C)n1C`, the figures for the IC50 in assay [1], in assay [4] and in assay [2] were 45 nM, 50 nM and 109 nM, respectively.
For `Cc1cccc(N2CCN(CCNC(=O)c3cc(C(C)(C)C)n(C)c3C)CC2)c1C`, the IC50 in assay [3] is 11800 nM; in assay [1], 908 nM; in assay [4], 36 nM; in assay [2], 2230 nM.
As for `Cc1ccc2cccc(N3CCN(CCCNC(=O)c4cc(-c5ccccc5)n(C)c4C)CC3)c2n1`, the half-inhibitory concentration (IC50) was determined as 300 nM in assay [1], 832 nM in assay [4] and 653 nM in assay [2].
For `CCn1c(-c2ccc(Cl)cc2)cc(C(=O)NCCCN2CCN(c3cccc(Cl)c3Cl)CC2)c1C`, in that order: 629 nM, 153 nM and 22 nM.
As for `Cc1c(C(=O)NCCCN2CCN(c3cccc4cccnc34)CC2)cc(-c2ccccc2)n1C`, the IC50 in assay [1] is 22 nM; in assay [4] it was 352 nM; in assay [2] it was 233 nM.
As to `Cc1[nH]c(-c2ccccc2)cc1C(=O)NCCCN1CCN(c2cccc(Cl)c2Cl)CC1`, in assay [3], the IC50 is 100 nM.
As for `CCCn1c(-c2ccccc2)cc(C(=O)NCCCN2CCN(c3cccc(C(F)(F)F)c3)CC2)c1C`, the IC50 in assay [1] turned out to be 381 nM; in assay [4], 410 nM; in assay [2] it was 619 nM.
For `CCCn1c(-c2ccccc2)cc(C(=O)NCCCN2CCN(c3cccc(OC)c3)CC2)c1C`, in that order: 322 nM, 153 nM and 452 nM.
As for `CCCn1c(-c2ccccn2)cc(C(=O)NCCCN2CCN(c3cccc(Cl)c3Cl)CC2)c1C`, the IC50 in assay [3] came to 1000 nM.
Take `CCCn1c(-c2ccccc2)cc(C(=O)NCCCN2CCN(c3cc(F)ccc3F)CC2)c1C`: the figures for the 50% inhibitory concentration (IC50) in assay [1], in assay [4] and in assay [2] were 854 nM, 135 nM and 1010 nM, respectively.
As to `Cc1c(C(=O)NCCCN2CCN(c3ccncc3)CC2)cc(-c2ccccc2)n1C`, the IC50 in assay [1] was > 10000 nM; in assay [4], 4560 nM; in assay [2], 5260 nM.
In the case of `CCCn1c(-c2ccccc2)cc(C(=O)N(C)CCCN2CCN(c3cccc(C)c3C)CC2)c1C`, the IC50 in assay [3] was found to be 700 nM; in assay [1] it was 163 nM; in assay [4], 17 nM; in assay [2] it was 12 nM.
